Measured values as given in ChEMBL document CHEMBL1143723, “Antiproliferative cardenolides of an Elaeodendron sp. from the Madagascar rain forest(1)” (J Nat Prod, 2007).

Key:
Assay type in all cases: functional, cell-based
[1] = tested on: A2780; experiment: Antiproliferative activity against human A2780 cells
[2] = Antiproliferative activity against human H522T1 cells; settings: H522-T1
In short: (§1)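 Cultured human cancer lines (MDA-MB-435 breast, HT-29 colon, H522-T1 non-small cell, U937 histiocytic lymphoma) were exposed to compound, and growth was read by luminescence. The method follows an earlier report, with luminescence measured on a multilabel reader.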

[3] = tested on: HT-29; experiment: Antiproliferative activity against human HT29 cells; in short: as §1
[4] = tested on: MDA-MB-435; experiment: Antiproliferative activity against human MDA-MB-435 cells; in short: as §1
[5] = tested on: U-937; experiment: Antiproliferative activity against human U937 cells; in short: as §1

| SMILES | IC50 [1] [nM] | IC50 [2] [nM] | IC50 [3] [nM] | IC50 [4] [nM] | IC50 [5] [nM] |
| --- | --- | --- | --- | --- | --- |
| CO[C@H]1CCO[C@@H](O[C@@H]2C=C3CC[C@@H]4[C@H](CC[C@]5(C)[C@@H](C6=CC(=O)OC6)CC[C@]45O)[C@@]3(C)C[C@H]2O)[C@H]1O | 2500 | – | – | – | – |
| CO[C@H]1CCO[C@@H](O[C@@H]2C=C3CC[C@@H]4[C@H](CC(=O)[C@]5(C)[C@@H](C6=CC(=O)OC6)CC[C@]45O)[C@@]3(C)C[C@H]2O)[C@H]1O [ELAEODENDROSIDE U] | 30000 | – | – | – | – |
| CO[C@@H]1CCO[C@H]2O[C@@H]3C=C4CC[C@@H]5[C@H](CC[C@]6(C)[C@@H](C7=CC(=O)OC7)[C@@H](OC(C)=O)C[C@]56O)[C@@]4(C)C[C@H]3O[C@]21O [ELAEODENDROSIDE G] | 100 | – | – | – | – |
| CO[C@H]1CCO[C@H]2O[C@@H]3C=C4CC[C@@H]5[C@H](CC[C@]6(C)[C@@H](C7=CC(=O)OC7)CC[C@]56O)[C@@]4(C)C[C@H]3O[C@]21O [ELAEODENDROSIDE B] | 19 | 80 | 80 | 150 | 50 |
| CO[C@H]1CCO[C@H]2O[C@@H]3C=C4CC[C@@H]5[C@H](CC[C@]6(C)[C@@H](C7=CC(=O)OC7)[C@@H](OC(C)=O)C[C@]56O)[C@@]4(C)C[C@H]3O[C@]21O [ELAEODENDROSIDE F] | 190 | – | – | – | – |
| CO[C@@H]1C[C@@H](C)O[C@H]2O[C@@H]3C=C4CC[C@@H]5[C@H](CC[C@]6(C)[C@@H](C7=CC(=O)OC7)[C@@H](OC(C)=O)C[C@]56O)[C@@]4(C)C[C@H]3O[C@]21O [ELAEODENDROSIDE T] | 85 | 180 | 180 | 370 | 150 |
